This passage reports Activity, IC50 and Ki results from ChEMBL document CHEMBL3124879, “Synthesis and evaluation of 2-(1H-indol-3-yl)-4-phenylquinolines as inhibitors of cholesterol esterase” (Bioorg Med Chem Lett, 2014).

For assay [1], the target named is Procathepsin L (Homo sapiens) (UniProt P07711). Briefly: Inhibition of human cathepsin L using Z-Phe-ArgpNA as substrate assessed as residual activity at 50 uM by spectrophotometric analysis relative to control. In a few lines: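 Residual human cathepsin L activity is determined in duplicate with the inhibitor at a single concentration (50). Activity is expressed relative to an uninhibited control.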
Procathepsin L (Homo sapiens), sequence (P07711 114-333 limits assumed): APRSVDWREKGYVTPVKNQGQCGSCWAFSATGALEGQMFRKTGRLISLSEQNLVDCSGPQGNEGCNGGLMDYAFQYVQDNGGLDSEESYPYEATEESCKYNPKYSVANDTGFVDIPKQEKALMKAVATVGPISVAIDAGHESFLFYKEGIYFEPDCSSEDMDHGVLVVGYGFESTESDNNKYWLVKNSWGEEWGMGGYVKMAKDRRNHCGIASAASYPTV

The species named for assay [2] is Bos taurus. Briefly: Inhibition of bovine chymotrypsin assessed as residual activity at 5 uM relative to control. In a few lines:
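Residual chymotrypsin activity is measured with the inhibitor present at a single concentration (5). Assays are run in duplicate, and activity is expressed relative to an uninhibited control.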

Assay [3] is filed under the species Bos taurus. Briefly: Inhibition of bovine trypsin Suc-Ala-Ala-Pro-Arg-para-nitroanilide as substrate assessed as residual activity at 10 uM after 10 mins relative to control. In a few lines: (§1)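 Residual enzyme activity is determined in duplicate experiments in the presence of the inhibitor at a single concentration (10). Activity is expressed relative to an uninhibited control.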

For assay [4], the target named is Acetylcholinesterase (Electrophorus electricus) (UniProt O42275). Briefly: Inhibition of electric eel AChE assessed as residual activity at 10 uM relative to control. Summed up:
as §1

In the next assay the target is T1, Neutrophil elastase (Homo sapiens, UniProt P08246).
T1 sequence (P08246 whole entry): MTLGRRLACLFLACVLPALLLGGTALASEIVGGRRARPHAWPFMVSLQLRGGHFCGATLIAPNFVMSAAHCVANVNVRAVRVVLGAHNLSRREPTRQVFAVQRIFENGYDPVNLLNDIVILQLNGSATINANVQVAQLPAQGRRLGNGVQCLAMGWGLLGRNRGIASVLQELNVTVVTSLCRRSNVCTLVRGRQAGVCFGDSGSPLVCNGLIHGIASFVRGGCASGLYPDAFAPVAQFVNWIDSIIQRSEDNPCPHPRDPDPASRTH
Briefly: Inhibition of human leukocyte elastase.

The target of assay [5] is T2, Prothrombin (Homo sapiens, UniProt P00734). Briefly: Inhibition of human thrombin using H-D-Phe-L-Pip-Arg-para-nitroanilide as substrate after 5 mins.
Assay [6] is described as follows: Inhibition of porcine cholesterol esterase using para-nitrophenyl butyrate as substrate preincubated for 5 mins by spectrophotometric analysis. More on the design: species or system Sus scrofa. Summed up: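 CEase assay on the porcine enzyme with para-nitrophenyl butyrate in 100 mM sodium phosphate and 100 mM NaCl, at 25 °C, read at 405 nm. Final: 6 mM sodium taurocholate, 3% acetonitrile, 3% DMSO, 10 ng/mL CEase. 5 min preincubation before enzyme start. Duplicates at five inhibitor concentrations; IC50 fitted by non-linear regression to v = v0/(1+[I]/IC50).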

Assay [7] addresses T2, Prothrombin. The assay is described as follows: Inhibition of human thrombin using H-D-Phe-L-Pip-Arg-para-nitroanilide as substrate assessed as residual activity at 10 uM after 5 mins relative to control. Summed up:
as §1

For assay [8], the target named is T3, Neutrophil elastase (Homo sapiens) (UniProt P08246).
T3 sequence (whole entry): T1 sequence (P08246 whole entry)
The assay is described as follows: Inhibition of human leukocyte elastase assessed as residual activity at 10 uM relative to control. In a few lines:
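Residual enzyme activity measured in duplicate at one inhibitor concentration; more than 90% residual activity scored as no inhibition.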

Assay [9] can be described thus: Inhibition of bovine trypsin Suc-Ala-Ala-Pro-Arg-para-nitroanilide as substrate after 10 mins. More on the design: species or system Bos taurus.
In another assay the target is Acetylcholinesterase (Electrophorus electricus, UniProt O42275). The assay is described as follows: Inhibition of electric eel AChE.
Acetylcholinesterase, sequence (O42275 whole entry): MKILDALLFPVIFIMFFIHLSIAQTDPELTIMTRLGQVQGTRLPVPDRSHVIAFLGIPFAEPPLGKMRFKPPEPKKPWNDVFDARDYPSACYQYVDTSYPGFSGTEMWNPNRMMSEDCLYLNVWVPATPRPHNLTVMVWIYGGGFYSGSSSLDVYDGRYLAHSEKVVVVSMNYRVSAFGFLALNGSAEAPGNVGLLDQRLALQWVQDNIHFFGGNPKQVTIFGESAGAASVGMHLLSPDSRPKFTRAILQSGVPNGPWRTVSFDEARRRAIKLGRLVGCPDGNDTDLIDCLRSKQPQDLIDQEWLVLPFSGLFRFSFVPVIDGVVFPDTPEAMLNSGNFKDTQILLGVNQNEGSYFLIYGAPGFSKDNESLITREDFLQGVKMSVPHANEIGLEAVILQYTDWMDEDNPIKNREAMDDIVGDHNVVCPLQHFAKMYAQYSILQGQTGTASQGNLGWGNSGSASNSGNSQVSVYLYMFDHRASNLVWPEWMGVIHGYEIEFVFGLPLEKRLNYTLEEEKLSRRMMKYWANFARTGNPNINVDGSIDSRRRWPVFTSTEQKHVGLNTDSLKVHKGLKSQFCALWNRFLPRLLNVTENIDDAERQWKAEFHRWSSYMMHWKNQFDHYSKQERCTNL
A short description of assay [10]: Uncompetitive inhibition of porcine cholesterol esterase using para-nitrophenyl butyrate as substrate by Lineweaver-Burk plot analysis. Also noted: species or system Sus scrofa.
Assay [11] is described as follows: Competitive inhibition of porcine cholesterol esterase using para-nitrophenyl butyrate as substrate by Lineweaver-Burk plot analysis. More on the design: species or system Sus scrofa.
Assay [12] is described as follows: Inhibition of bovine chymotrypsin. Also noted: species or system Bos taurus.
The next assay is filed under the species Sus scrofa. The assay is described as follows: Inhibition of porcine cholesterol esterase using para-nitrophenyl butyrate as substrate assessed as residual activity at 25 uM preincubated for 5 mins by spectrophotometric analysis relative to control. In a few lines: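 Porcine CEase read spectrophotometrically at 405 nm, 25 °C, with para-nitrophenyl butyrate. Buffer: 100 mM sodium phosphate, 100 mM NaCl. Final concentrations: 6 mM sodium taurocholate, 3% acetonitrile, 3% DMSO, 10 ng/mL enzyme. Inhibitor and substrate mixed and held 5 min, then enzyme added to start. Residual activity taken from duplicates at one inhibitor concentration.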

Acetylcholinesterase (Electrophorus electricus), sequence (O42275 24-633 limits assumed): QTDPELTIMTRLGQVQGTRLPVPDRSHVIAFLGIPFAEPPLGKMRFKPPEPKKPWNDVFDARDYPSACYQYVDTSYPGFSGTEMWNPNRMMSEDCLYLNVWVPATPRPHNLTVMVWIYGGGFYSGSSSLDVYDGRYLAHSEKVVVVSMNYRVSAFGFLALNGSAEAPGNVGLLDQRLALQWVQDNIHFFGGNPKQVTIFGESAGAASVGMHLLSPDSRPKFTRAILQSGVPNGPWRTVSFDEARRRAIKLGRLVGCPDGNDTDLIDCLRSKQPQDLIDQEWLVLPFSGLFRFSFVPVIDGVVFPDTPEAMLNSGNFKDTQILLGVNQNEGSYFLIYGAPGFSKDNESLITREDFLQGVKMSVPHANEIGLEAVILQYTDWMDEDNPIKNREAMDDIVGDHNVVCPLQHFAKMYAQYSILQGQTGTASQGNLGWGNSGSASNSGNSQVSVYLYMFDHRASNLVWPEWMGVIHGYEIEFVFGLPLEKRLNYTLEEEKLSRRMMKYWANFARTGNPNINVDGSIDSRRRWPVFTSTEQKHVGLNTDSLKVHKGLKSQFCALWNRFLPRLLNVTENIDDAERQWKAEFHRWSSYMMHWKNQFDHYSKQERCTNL

For `Cc1ccc(-c2cc(-c3ccccc3)c3cc([N+](=O)[O-])ccc3n2)cc1`, the Activity (in assay [1]; in the assay listed under Bos taurus [2]; in the assay listed under Bos taurus [3]; in [4]) was above 90% in each case. The concentration for half-maximal inhibition (IC50) against Neutrophil elastase was at least 28 µM; on Prothrombin [5], at least 30 µM; in [6], at least 20 µM.

Consider `Clc1ccc2nc(-c3ccccc3)cc(-c3ccccc3)c2c1`, for which the Activity (in [1]; in the assay listed under Bos taurus [2]; in the assay listed under Bos taurus [3]; on Prothrombin [7]; in assay [4]) was above 90% throughout. Further, the IC50 against Neutrophil elastase is at least 28 µM; in assay [6], at least 20 µM.

As to `Oc1ccc(-c2cc(-c3ccccc3)c3cc(Cl)ccc3n2)cc1`, the Activity (in [1]; in [8]; in the assay listed under Bos taurus [2]; in [4]) was above 90% throughout. Also, the values for the IC50 (in assay [9]; against Prothrombin [5]; in assay [6]) were at least 51 µM, at least 30 µM and at least 20 µM, respectively.

Turning to `O=[N+]([O-])c1ccc2nc(-c3ccccc3)cc(-c3ccccc3)c2c1`, the Activity (in assay [1]; in [8]; in the assay filed under Bos taurus [2]; at Prothrombin [7]) was above 90% throughout. Besides, the IC50 is at least 51 µM in assay [9], at least 37 µM against Acetylcholinesterase and at least 20 µM in assay [6].

For `O=[N+]([O-])c1ccc2nc(-c3c[nH]c4ccccc34)cc(-c3ccccc3)c2c1`, the Ki in assay [10] is 7 µM; in [11] it was 0.66 µM. Moreover, the Activity (in [1]; in the assay filed under Bos taurus [3]) was above 90% in each case. Moreover, the IC50 in [12] was at least 30 µM; against Neutrophil elastase, 0.63 µM; on Prothrombin [5] it was at least 30 µM; on Acetylcholinesterase, 22.9 µM; in [6] it was 1.98 µM.

Turning to `Clc1ccc2nc(-c3c[nH]c4ccccc34)cc(-c3ccccc3)c2c1`, the Activity (in [1]; in the assay listed under Bos taurus [2]; in the assay filed under Bos taurus [3]) was above 90% throughout. Further, the IC50 on Neutrophil elastase was 4.22 µM; at Prothrombin [5] it was at least 30 µM; on Acetylcholinesterase, at least 37 µM; in assay [6] it was 1.33 µM.

Turning to `O=[N+]([O-])c1ccc2nc(-c3ccc(O)cc3)cc(-c3ccccc3)c2c1`, the Activity (in assay [1]; in the assay listed under Bos taurus [2]; in the assay filed under Bos taurus [3]; in [4]) was above 90% in each case. Besides, the IC50 at Neutrophil elastase is 2.91 µM; against Prothrombin [5], at least 30 µM; in [6] it was at least 20 µM.

On to `Cc1ccc(-c2cc(-c3ccccc3)c3cc(Cl)ccc3n2)cc1`, for which the Activity (in assay [1]; in the assay filed under Bos taurus [2]; at Prothrombin [7]; in assay [4]) was above 90% in each case. Also, the IC50 was at least 28 µM against Neutrophil elastase, at least 51 µM in assay [9] and at least 20 µM in assay [6].

As for `Clc1ccc2nc(-c3cccc(Br)c3)cc(-c3ccccc3)c2c1`, the Activity (in assay [1]; in the assay listed under Bos taurus [2]; on Prothrombin [7]; in assay [4]) was above 90% each time. The IC50 against Neutrophil elastase was at least 28 µM; in assay [9], at least 51 µM; in assay [6], at least 20 µM.

As for `O=[N+]([O-])c1ccc2nc(-c3cccc(Br)c3)cc(-c3ccccc3)c2c1`, the Activity (in assay [1]; in the assay listed under Bos taurus [2]; in the assay filed under Bos taurus [3]; on Prothrombin [7]; in [4]) was above 90% in each case. The IC50 is at least 28 µM against Neutrophil elastase and at least 20 µM in assay [6].

For the molecule `COc1ccc(-c2cc(-c3ccccc3)c3cc([N+](=O)[O-])ccc3n2)cc1`, the Activity (in [1]; in [8]; in the assay listed under Bos taurus [2]; in the assay listed under Bos taurus [3]; in the assay filed under Sus scrofa) was above 90% throughout. The IC50 against Prothrombin [5] was at least 30 µM; at Acetylcholinesterase, at least 37 µM; in assay [6], at least 20 µM.

In the case of `COc1ccc(-c2cc(-c3ccccc3)c3cc(Cl)ccc3n2)cc1`, the Activity (in assay [1]; in the assay filed under Bos taurus [2]; in the assay listed under Bos taurus [3]; in [4]) was above 90% throughout. In addition, the concentration for half-maximal inhibition (IC50) was at least 28 µM against Neutrophil elastase, at least 30 µM on Prothrombin [5] and at least 20 µM in assay [6].
